From ChEMBL document CHEMBL1681721, “Synthesis, in vitro antimalarial and cytotoxicity of artemisinin-aminoquinoline hybrids” (Bioorg Med Chem Lett, 2011)

What was measured:
Plasmodium falciparum [1] = assay: Antiplasmodial activity against chloroquine-resistant Plasmodium falciparum Dd2 by lactate dehydrogenase assay; assay type: functional, organism-based
Summary of the method: (§1)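 IC50s measured in vitro against P. falciparum D10 (chloroquine-sensitive) and Dd2 (chloroquine-resistant). Compounds insoluble in the test medium were added as suspensions in DMSO. Chloroquine served as the reference antimalarial. Values are averages over n data sets.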

CHO = assay: Cytotoxicity against CHO cells by MTT assay; assay type: cell-based, Cricetulus griseus
Summary of the method: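 MTT viability assay on Chinese hamster ovary (CHO) cells, with emetine as the reference drug. IC50 is the average of n data sets.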

Plasmodium falciparum [2] = assay: Antiplasmodial activity against chloroquine-sensitive Plasmodium falciparum D10 by lactate dehydrogenase assay; assay type: functional, organism-based; summary of the method: as §1
Plasmodium falciparum [3] = assay: Resistance index, ratio of IC50 for chloroquine-resistant Plasmodium falciparum Dd2 to IC50 for chloroquine-sensitive Plasmodium falciparum D10; assay type: functional
Summary of the method: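 Calculated as IC50 (Dd2) / IC50 (D10), using IC50s from the parallel in vitro assays on both P. falciparum strains.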

[4] = Selectivity index, ratio of IC50 for CHO cells to IC50 for chloroquine-sensitive Plasmodium falciparum D10; assay type: toxicity, cell-based; details: hamster; for Selectivity Index: cho; for selectivity ratio: CHO cells, read-out: Selectivity Index
Summary of the method: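 Calculated as IC50 (CHO, MTT assay) / IC50 (P. falciparum D10), using IC50s measured in this work.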

Plasmodium falciparum [5] = assay: Ratio of chloroquine IC50 to compound IC50 for chloroquine-resistant Plasmodium falciparum Dd2; assay type: functional

Row | SMILES | IC50 (Plasmodium falciparum [1]) [nM] | IC50 (CHO; cho) [µM] | IC50 (Plasmodium falciparum [2]) [nM] | Ratio IC50 (Plasmodium falciparum [3]) | Selectivity Index [4] | IC50 (CHO; Cricetulus griseus, CHO) [µM] | Ratio IC50 (Plasmodium falciparum [5]) | IC50 (Plasmodium falciparum [1]; Plasmodium falciparum, Dd2) [nM] | IC50 (Plasmodium falciparum [2]; Plasmodium falciparum, D10) [nM] | selectivity ratio [4]
1 | C[C@H]1[C@@H](OCCNCCNc2ccnc3cc(Cl)ccc23)O[C@@H]2O[C@@]3(C)CC[C@H]4[C@H](C)CC[C@@H]1[C@@]24OO3.O=C(O)C(=O)O | 25.7 | 1.64 | 21.5 | 1 | 77 |  |  |  |  | 
2 | CC[C@H]1CN2CCc3cc(OC)c(OC)cc3[C@@H]2C[C@@H]1C[C@H]1NCCc2cc(OC)c(OC)cc21 [EMETINE] |  |  |  |  |  | 0.19 |  |  |  | 
3 | C[C@H]1[C@@H](OCCNCCCNc2ccnc3cc(Cl)ccc23)O[C@@H]2O[C@@]3(C)CC[C@H]4[C@H](C)CC[C@@H]1[C@@]24OO3 | 183 | 37.3 | 118 | 2 | 317 |  |  |  |  | 
4 | CC(CNc1ccnc2cc(Cl)ccc12)NCCO[C@H]1O[C@@H]2O[C@@]3(C)CC[C@H]4[C@H](C)CC[C@@H]([C@H]1C)[C@@]24OO3.O=C(O)C(=O)O (stereo not given in full) |  |  |  | 1 | 184 | 2.75 | 7 | 20.8 | 14.9 | 
5 | C[C@H]1[C@@H](OCCNc2ccc(Nc3ccnc4cc(Cl)ccc34)cc2)O[C@@H]2O[C@@]3(C)CC[C@H]4[C@H](C)CC[C@@H]1[C@@]24OO3.O=C(O)C(=O)O | 30.2 |  |  | 2 |  | 35.2 |  |  | 17.2 | 2040
6 | C[C@H]1[C@@H](OCCNc2ccc(Nc3ccnc4cc(Cl)ccc34)cc2)O[C@@H]2O[C@@]3(C)CC[C@H]4[C@H](C)CC[C@@H]1[C@@]24OO3 | 69.2 |  | 30.4 | 2 |  |  |  |  |  | 
7 | C[C@H]1[C@@H](OCCNCCCNc2ccnc3cc(Cl)ccc23)O[C@@H]2O[C@@]3(C)CC[C@H]4[C@H](C)CC[C@@H]1[C@@]24OO3.O=C(O)C(=O)O | 19.8 | 0.17 | 14.3 | 1 | 12 |  |  |  |  | 
8 | C[C@H]1[C@@H](OCCN2CCN(c3ccnc4cc(Cl)ccc34)CC2)O[C@@H]2O[C@@]3(C)CC[C@H]4[C@H](C)CC[C@@H]1[C@@]24OO3 |  |  |  | 2 |  | 5.92 |  | 68.5 | 30.7 | 193
9 | C[C@H]1[C@@H](O)O[C@@H]2O[C@@]3(C)CC[C@H]4[C@H](C)CC[C@@H]1[C@@]24OO3 [ARTENIMOL] |  |  |  | 0.4 |  |  |  |  |  | 
10 | C[C@H]1[C@@H](OCCN2CCN(CCNc3ccnc4cc(Cl)ccc34)CC2)O[C@@H]2O[C@@]3(C)CC[C@H]4[C@H](C)CC[C@@H]1[C@@]24OO3 | 276 |  | 201 | 1 |  |  |  |  |  | 
11 | C[C@H]1[C@@H](OCCN2CCN(CCNc3ccnc4cc(Cl)ccc34)CC2)O[C@@H]2O[C@@]3(C)CC[C@H]4[C@H](C)CC[C@@H]1[C@@]24OO3.O=C(O)C(=O)O | 29.2 |  | 29 | 1 |  | 2.32 |  |  |  | 80
12 | C[C@H]1[C@@H](OCCNCCNc2ccnc3cc(Cl)ccc23)O[C@@H]2O[C@@]3(C)CC[C@H]4[C@H](C)CC[C@@H]1[C@@]24OO3 | 153 | 33 | 84.6 | 2 | 391 |  |  |  |  | 
13 | CC(CNc1ccnc2cc(Cl)ccc12)NCCO[C@H]1O[C@@H]2O[C@@]3(C)CC[C@H]4[C@H](C)CC[C@@H]([C@H]1C)[C@@]24OO3 (stereo not given in full) | 17.1 | 3.39 | 12.2 | 1 |  |  | 9 |  |  | 279
